According to ChEMBL document CHEMBL3853290, “Sesquiterpenoids Isolated from Two Species of the Asteriscus Alliance” (J Nat Prod, 2016):

Legend:
Type in all cases: functional, cell-based
[1] = (§1) Cytotoxicity against human MOLT3 cells assessed as cell growth inhibition after 72 hrs by MTT assay; details: MOLT-3, 72 h
Procedure, shortened: (§2)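 Cells from DSMZ, grown in RPMI 1640 with 2 mM L-glutamine and 10% heat-inactivated FBS. 1 × 10^4 exponentially growing cells per well exposed to a range of compound concentrations. MTT (0.5 mg/mL) added, 4 h at 37 °C, then 10% SDS in 0.05 M HCl overnight at room temperature in the dark. Absorbance read at 570 nm. IC50 from nonlinear regression, means ± SE of ≥3 independent experiments in triplicate. Etoposide as positive control.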

[2] = Cytotoxicity against human HL60 cells assessed as cell growth inhibition after 72 hrs by MTT assay; details: HL-60, 72 h; procedure, shortened: as §2
[3] = tested on: MOLT-3; assay: as §1; procedure, shortened: as §2

| SMILES | IC50 [1] | IC50 [2] | growth inhibition (GI) [3] |
| --- | --- | --- | --- |
| CCO[C@H]1CCC2=C[C@H](OC2=O)C(C)(C)/C=C\C(=O)[C@H]1C | > 10 µM | > 10 µM |  |
| C/C1=C/CC[C@]23O[C@H]2[C@H](OC3=O)C(C)(C)/C=C/C1=O | > 10 µM | > 10 µM |  |
| C[C@@H]1C(=O)/C=C\C(C)(C)[C@@H]2C=C(CC[C@@H]1O)C(=O)O2 | > 10 µM | > 10 µM |  |
| CC1(C)C[C@@H]2C(=O)[C@](C)(O)/C=C\C[C@@H]3C(=O)O[C@H]1[C@@H]32 | > 10 µM | > 10 µM |  |
| COc1cc([C@@H]2c3cc4c(cc3[C@@H](O[C@@H]3O[C@@H]5CO[C@@H](C)O[C@H]5[C@H](O)[C@H]3O)[C@H]3COC(=O)[C@H]23)OCO4)cc(OC)c1O [ETOPOSIDE] | 0.7 µM | 0.5 µM |  |
| CC1(C)/C=C\C(=O)[C@@]2(C)O[C@H]2CCC2=C[C@@H]1OC2=O | 4.1 µM | 5.4 µM | Dose-dependent effect |
